# ChEMBL document CHEMBL1157779, “Merging the structural motifs of functionalized amino acids and alpha-aminoamides: compounds with significant anticonvulsant activities” (J Med Chem, 2010)
# Activity calls are given as the source filed them. No cut-off for these calls is given here.
# Assays:
# [1] = test system: Mus musculus; experiment: Anticonvulsant activity in ip dosed albino mouse assessed as inhibition of maximal electroshock-induced seizures after 4 hrs; format: functional
# How it was run: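 Male albino Carworth Farms No. 1 mice given compound ip; maximal electroshock applied and protection scored as blockade of hind limb extension; identification screening, then ED50 (mg/kg) from quantitative testing for active compounds.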
# [2] = test system: Mus musculus; experiment: Anticonvulsant activity in ip dosed albino mouse assessed as inhibition of maximal electroshock-induced seizures after 2 hrs; format: functional
# [3] = Toxicity in ip dosed albino mouse after 4 hrs by rotarod test; format: organism-based; details: in vivo
# How it was run: (§1)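 Male albino Carworth Farms No. 1 mice dosed ip; neurological impairment by rotorod test at set times; TD50 (mg/kg) determined for compounds active in MES.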
# [4] = test system: Rattus norvegicus; experiment: Anticonvulsant activity in po dosed Sprague-Dawley albino rat assessed as inhibition of maximal electroshock-induced seizures after 1 hr; format: functional
# How it was run: (§2)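 Male albino Sprague-Dawley rats dosed orally; maximal electroshock seizures, protection scored as blockade of hind limb extension, tested at set times after dosing; ED50 in mg/kg from quantitative evaluation for active compounds.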
# [5] = test system: Rattus norvegicus; experiment: Anticonvulsant activity in po dosed Sprague-Dawley albino rat assessed as inhibition of maximal electroshock-induced seizures; format: functional; how it was run: as §2
# [6] = test system: Rattus norvegicus; experiment: (§3) Behavioral toxicity in po dosed Sprague-Dawley albino rat after 1 hr; format: organism-based; details: in vivo, 1 h
# How it was run: (§4)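 Oral dosing in male albino Sprague-Dawley rats with behavioral toxicity observation at set times after dosing, doses up to 500 mg/kg.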
# [7] = species: Rattus norvegicus; experiment: Protective index, ratio of TD50 for Sprague-Dawley albino rat to anticonvulsant ED50 for Sprague-Dawley albino rat; format: functional
# How it was run: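 Rat, oral: behavioral-toxicity TD50 divided by MES ED50, both in mg/kg.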
# [8] = test system: Mus musculus; experiment: Anticonvulsant activity in albino mouse assessed as protection against subcutaneous metrazole-induced seizures up to 300 mg/kg, ip after 0.5 hrs; format: functional, organism-based; parameters: dose 300 mg/kg
# How it was run: (§5)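 Male albino Carworth Farms No. 1 mice dosed ip under NIH Anticonvulsant Screening Program; subcutaneous Metrazol seizure challenge at 0.5 and 4 h after doses up to 300 mg/kg.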
# [9] = test system: Mus musculus; experiment: Anticonvulsant activity in albino mouse assessed as protection against subcutaneous metrazole-induced seizures up to 300 mg/kg, ip after 4 hrs; format: functional, organism-based; parameters: dose 300 mg/kg; how it was run: as §5
# [10] = test system: Mus musculus; experiment: Anticonvulsant activity in ip dosed albino mouse assessed as inhibition of maximal electroshock-induced seizures after […]; format: functional
# [11] = test system: Mus musculus; experiment: Anticonvulsant activity in ip dosed albino mouse assessed as inhibition of maximal electroshock-induced seizures after 0.5 hrs; format: functional
# [12] = (§6) Toxicity in ip dosed albino mouse after 0.5 hrs by rotarod test; format: organism-based; details: albino, in vivo
# [13] = test system: Mus musculus; experiment: Anticonvulsant activity in ip dosed albino mouse assessed as protection against subcutaneous metrazole-induced seizures; format: functional
# How it was run: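 Subcutaneous Metrazol seizure model in male albino Carworth Farms No. 1 mice, ip dosing. Doses up to 300 mg/kg tested at two time points (0.5 and 4 h).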
# [14] = species: Mus musculus; experiment: Protective index, ratio of TD50 for albino mouse to anticonvulsant ED50 for albino mouse; format: functional
# [15] = as §3; format: organism-based; details: Sprague-Dawley, in vivo; how it was run: as §4
# [16] = Toxicity in ip dosed albino mouse by rotarod test; format: organism-based; details: in vivo; how it was run: as §1
# [17] = (§7) Behavioral toxicity in po dosed Sprague-Dawley albino rat after 4 hrs; format: organism-based; details: Sprague-Dawley, in vivo; how it was run: as §4
# [18] = test system: Mus musculus; experiment: Anticonvulsant activity in ip dosed albino mouse assessed as inhibition of maximal electroshock-induced seizures; format: functional; details: read-out: ED50
# How it was run: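 Male albino Carworth Farms No. 1 mice dosed intraperitoneally; screened via the NIH Anticonvulsant Screening Program. Protection scored as blocking of hind limb extension after maximal electroshock. Median effective dose (ED50, mg/kg) obtained in quantitative evaluations of active compounds. Rotorod test gave TD50 for neurological impairment, and PI = TD50/ED50.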
# [19] = Behavioral toxicity in po dosed Sprague-Dawley albino rat after 0.25 to 4 hrs; format: organism-based; details: in vivo; how it was run: as §4
# [20] = test system: Mus musculus; experiment: Anticonvulsant activity in ip dosed albino mouse assessed as protection against 6 Hz electric shock-induced seizures after 0.5 hrs; format: functional
# How it was run: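 Psychomotor 6 Hz (32 mA) seizure model in male albino Carworth Farms No. 1 mice given compound ip; ED50 in mg/kg.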
# [21] = test system: Rattus norvegicus; experiment: Anticonvulsant activity in po dosed Sprague-Dawley albino rat assessed as inhibition of maximal electroshock-induced seizures after 0.25 to 2 hrs; format: functional; how it was run: as §2
# [22] = test system: Mus musculus; experiment: as §6; format: organism-based; details: in vivo, 0.5 h
# [23] = test system: Rattus norvegicus; experiment: Anticonvulsant activity in po dosed Sprague-Dawley albino rat assessed as inhibition of maximal electroshock-induced seizures after 4 hrs; format: functional; how it was run: as §2
# [24] = test system: Rattus norvegicus; experiment: as §7; format: organism-based; details: in vivo, 4 h; how it was run: as §4
compound,measurement,setting,value
CC(=O)NCC(=O)NCc1ccc(OCc2cccc(F)c2)cc1,ED50,[1],100 mg/kg
same,ED50,[2],30 mg/kg
same,TD50 at 4 h,[3],> 300 mg/kg
same,ED50,[4],31 mg/kg
same,ED50,[5],18 mg/kg
same,TD50,[6],> 500 mg/kg
same,Ratio TD50/ED50,[7],>16
same,Activity,[8],inactive
same,Activity,[9],inactive
COC[C@@H](NC(C)=O)C(=O)NCc1ccc(OCc2ccccc2F)cc1,ED50,[10],6.7 mg/kg
COC[C@H](NC(C)=O)C(=O)NCc1ccc(OCc2cccc(F)c2)cc1,Activity,[8],inactive
same,Activity,[9],inactive
COC[C@@H](NC(C)=O)C(=O)NCc1ccc(OCc2ccc(F)cc2)cc1,ED50,[11],10 mg/kg
same,TD50 at 0.5 h,[12],30 mg/kg
COCC(NCc1ccc(OCc2cccc(F)c2)cc1)C(N)=O (racemic),ED50,[11],30 mg/kg
same,TD50 at 0.5 h,[12],100 mg/kg
same,ED50,[13],> 300 mg/kg
NC(=O)C(NCc1ccc(OCc2cccc(F)c2)cc1)c1ccco1.O=C(O)C(=O)O (racemic),ED50,[11],10 mg/kg
same,TD50 at 0.5 h,[12],100 mg/kg
same,ED50,[13],100 mg/kg
COC[C@@H](NC(C)=O)C(=O)NCc1ccc(OCc2ccccc2)cc1,ED50,[10],5.8 mg/kg
same,Ratio TD50/ED50,[14],3.8
same,TD50 at 1 h,[15],> 250 mg/kg
same,Ratio TD50/ED50,[7],>45
CC(=O)NC(C(=O)NCc1ccccc1)c1ccco1 (racemic),TD50,[16],40 mg/kg
CC(=O)NC(C(=O)NCc1ccc(OCc2cccc(F)c2)cc1)c1ccccn1 (racemic),ED50,[11],28 mg/kg
same,TD50 at 4 h,[17],> 30 mg/kg
same,Activity,[8],inactive
same,Activity,[9],inactive
CCCC(CCC)C(=O)[O-].[Na+] [VALPROATE SODIUM],ED50,[10],270 mg/kg
same,Activity,[8],inactive
same,Activity,[9],inactive
COC[C@@H](NC(C)=O)C(=O)NCc1ccc(COCc2cccc(F)c2)cc1,ED50,[11],30 mg/kg
same,TD50 at 0.5 h,[12],30 mg/kg
C[C@@H](NCc1ccc(OCc2cccc(F)c2)cc1)C(N)=O,ED50,[18],7.2 mg/kg
same,TD50,[16],580 mg/kg
same,Ratio TD50/ED50,[14],88
same,Activity,[8],inactive
same,Activity,[9],inactive
COC[C@@H](NC(C)=O)C(=O)NCc1ccc(Oc2cccc(F)c2)cc1,ED50,[10],5.5 mg/kg
same,Ratio TD50/ED50,[14],4.2
same,TD50,[19],> 10 mg/kg
same,ED50,[20],10 mg/kg
same,ED50,[21],< 10 mg/kg
CC(=O)N[C@H](C)C(=O)NCc1ccc(OCc2cccc(F)c2)cc1,ED50,[1],< 100 mg/kg
same,ED50,[11],> 30 mg/kg
same,TD50,[22],> 300 mg/kg
same,ED50,[23],31 mg/kg
same,ED50,[5],21 mg/kg
same,TD50,[24],> 500 mg/kg
same,Ratio TD50/ED50,[7],>16
same,Activity,[8],inactive
same,Activity,[9],inactive
COC[C@@H](NC(C)=O)C(=O)NCc1ccc(OCCc2cccc(F)c2)cc1,ED50,[1],30 mg/kg
same,ED50,[11],30 mg/kg
same,TD50 at 0.5 h,[12],30 mg/kg
